From PubChem BioAssay come the findings set out here.

The term inhibition denotes the drop in the measured response relative to a control, in per cent.

A short description of assay [1]: inhibitors of TNFa-induced NFkB p65 translocation, primary screen, imaging, HUVEC, MLSMR starter and 10KST1 sets (AID 438;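 active = inhibition above 20% together with a positive visual image hit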;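 note: compound added about 3h40 before a 20 min TNFalpha stimulation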;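 for inhibition: signal is the nuclear over cytoplasmic p65 intensity ratio per well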). The conditions noted are these: HUVEC TNFa-induced p65 nuclear translocation; cell count: measured here: nuclei count (cytotoxicity indicator), at 2.08 µM; inhibition: at 2 µM, stronger effect = higher value, 0% TNFa-plus-vehicle, 100% no-TNFa wells.
Assay [2] in a line: inhibitors of E-selectin induction by TNFa, primary screen, imaging, HUVEC, immunofluorescence, MLSMR starter and 10KST1 sets (AID 487;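 active = visually confirmed hit in the image check and inhibition above 20%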;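 for inhibition: signal is fraction of cell area covered by stained E-selectin grains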;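 for nuclei count: 100% = median nuclei count of all wells on the same plate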). The conditions noted are these: HUVEC TNFalpha-induced E-selectin immunofluorescence imaging, at 2 µM; inhibition: stronger effect = higher value; nuclei count: measured here: cell number, toxicity.
Assay [3] is described as follows: DUSP6 inhibitors restoring Erk phosphorylation by chemical complementation, primary imaging in DUSP6-transfected HeLa (AID 609;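 active = compounds giving at least 50% inhibition in the cell-based MKP-3 phosphatase rescue imaging test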;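 for inhibition: phospho-Erk level distribution per well compared with pooled transfected vehicle control wells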). The conditions noted are these: HeLa MKP-3 transfected, phospho-Erk imaging KS statistic, at 10 µM, cells stimulated with TPA for 15 min.
Assay [4] addresses Dual specificity protein phosphatase 6 (Homo sapiens) (UniProt Q16828). Described as above. The settings on record: HeLa MKP-3 transfected, phospho-Erk imaging KS statistic; at 10 µM; stronger effect = higher value; cells stimulated with TPA for 15 min.
Assay [5] has as its target Voltage-gated potassium channel subunit beta-2 (Rattus norvegicus) (UniProt P62483). The assay is described as follows: KvBeta enzyme negative modulators, primary screen, biochemical, NADPH fluorescence (AID 622).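 Note: slope of raw intensity against log time taken from 70 to 1610 s.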 The settings on record: recombinant KvBeta, 4-cyanobenzaldehyde reduction, at 10 µM, stronger effect = higher value.
Assay [6] has the same target. The assay is described as follows: KvBeta positive modulators, primary screen, biochemical, NADPH fluorescence (AID 623;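 active = NADPH fluorescence slope more negative than the mean of all samples by about 3 SD, 99.7% confidence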;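 note: fluorescence intensity change per second fitted from 20 to 320 s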). The conditions noted are these: Recombinant KvBeta, NADPH fluorescence decrease slope, 10 min; at 10 µM; stronger effect = lower value.
Assay [7] concerns the target Alpha-2C adrenergic receptor (Homo sapiens) (UniProt P18825). The assay is described as follows: modulators of alpha2C/GIRK thallium flux, primary screen, cell-based, HEK293 alpha2C/GIRK1/2 (AID 624;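 active = fluorescence slope after compound addition differing from the mean of all screened samples at 99.7% confidence, in either direction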;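 note: slope of fluorescence ratio to pre-addition baseline per second over 15 to 24 s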). The settings on record: thallium flux BTC fluorescence, at 10 µM, actives lie on both sides.
Assay [8] in a line: inhibitors of larval lipid processing in zebrafish, primary screen, whole organism, PED6 fluorescence, gall bladder and intestine (AID 686;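 active = a full or partial loss of lipid-probe fluorescence in the fish gall bladder, intestine or both, judged by eye; inactive = no fluorescence loss, or compound toxic to the fish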;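 note: larvae 5 to 7 days old with five fish per well; signal comes from phospholipase A2 cleavage of quenched PED6 carried via bile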). The conditions noted are these: Zebrafish larvae PED6 lipid processing, fluorescence scoring; screened at 20 µM (by protocol). Put shortly: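 Incubation: overnight exposure of larvae to compound plus PED6 / Test system: live zebrafish larvae aged 5-7 days, whole organism / Amount: 5 larvae per well / Read-out basis: visual per-well fluorescence inhibition score / Signal: visual fluorescence microscopy scoring of gall bladder, gut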

The nature of assay [9]: inhibitors of Chlamydomonas gravitaxis, primary screen, whole organism, Chlamydomonas reinhardtii, WT vs cilia-less mutant, absorbance, 96-well (AID 463189;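 active = inhibition at or above 50% relative to wild type and mutant plate controls; inactive = inhibition below 50%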;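 note: 0% = wild type cc124 cells in DMSO and 100% = ciliumless bld1 mutant cells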). The settings on record: OD600 absorbance, 2 days, at 10 µM, stronger effect = higher value.
The mark [10] stands for this setting: measured here: cell density z-score.
The mark [11] stands for this setting: measured here: nuclear c-Myc green intensity z-score.
The mark [12] stands for this setting: measured here: nuclear pErk red intensity z-score, stronger effect = higher value.

The source made the active and inactive calls.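 Rule for the calls, unless noted: active = fluorescence slope higher than the sample average by over 3 SD (cut at about -0.22 in these data, passing the limit was not always enough); inactive = the rest.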

Chain of Dual specificity protein phosphatase 6 (Homo sapiens) (Q16828 whole entry, looked up): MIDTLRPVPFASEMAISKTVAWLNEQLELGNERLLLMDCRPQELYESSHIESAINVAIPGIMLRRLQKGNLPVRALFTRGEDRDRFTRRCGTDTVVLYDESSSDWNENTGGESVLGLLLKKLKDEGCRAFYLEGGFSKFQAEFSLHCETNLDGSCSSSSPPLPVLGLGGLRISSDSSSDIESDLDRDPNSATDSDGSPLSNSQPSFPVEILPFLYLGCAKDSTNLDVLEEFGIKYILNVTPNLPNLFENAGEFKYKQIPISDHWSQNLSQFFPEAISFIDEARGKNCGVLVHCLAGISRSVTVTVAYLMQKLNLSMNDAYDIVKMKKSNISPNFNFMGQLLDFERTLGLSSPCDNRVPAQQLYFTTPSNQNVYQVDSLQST
Chain of Alpha-2C adrenergic receptor (Homo sapiens) (P18825 whole entry, looked up): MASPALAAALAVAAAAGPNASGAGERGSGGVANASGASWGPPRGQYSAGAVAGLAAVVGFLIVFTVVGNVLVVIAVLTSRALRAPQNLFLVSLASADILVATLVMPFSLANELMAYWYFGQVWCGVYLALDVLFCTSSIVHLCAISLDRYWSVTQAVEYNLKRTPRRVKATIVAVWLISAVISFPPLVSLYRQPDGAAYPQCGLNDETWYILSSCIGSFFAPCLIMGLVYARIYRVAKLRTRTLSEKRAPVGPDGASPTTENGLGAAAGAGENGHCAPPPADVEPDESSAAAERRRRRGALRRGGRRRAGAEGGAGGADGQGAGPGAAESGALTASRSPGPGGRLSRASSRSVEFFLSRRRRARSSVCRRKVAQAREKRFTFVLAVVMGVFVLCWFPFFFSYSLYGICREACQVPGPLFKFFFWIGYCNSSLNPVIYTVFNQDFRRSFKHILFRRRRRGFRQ
Chain of Voltage-gated potassium channel subunit beta-2 (Rattus norvegicus) (P62483 whole entry, looked up): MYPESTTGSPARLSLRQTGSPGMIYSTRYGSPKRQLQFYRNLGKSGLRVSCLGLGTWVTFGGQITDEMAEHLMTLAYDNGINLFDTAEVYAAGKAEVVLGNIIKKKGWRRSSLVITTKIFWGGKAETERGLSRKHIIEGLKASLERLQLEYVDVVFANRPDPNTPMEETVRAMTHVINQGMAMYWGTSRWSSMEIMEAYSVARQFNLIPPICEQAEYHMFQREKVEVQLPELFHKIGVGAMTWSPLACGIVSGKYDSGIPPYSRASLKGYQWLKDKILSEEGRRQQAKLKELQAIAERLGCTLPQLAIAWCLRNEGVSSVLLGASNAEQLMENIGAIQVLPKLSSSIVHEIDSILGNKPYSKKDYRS

Regarding `N#CCSc1nc2c(cc1C#N)CCCCCC2`, the cell count in assay [1] amounted to 603. Besides, the inhibition is -18.1% (inactive) in assay [1], 46.1% (inactive) in [2], 2.92% (inactive) in assay [4] and 19.7% (inactive) in [9]. Also, the nuclei count in assay [2] is 147%. For the same compound, the z-score in assay [3] (setting [10]) is 0.833; in assay [3] (setting [11]) it was -0.157; in assay [3] (setting [12]), -0.809. The fluorescence slope in [5] is -0.354 (inactive). The NADPH fluorescence slope in assay [6] is -8.7e-06 (inactive). The slope in [7] is 0.0055 (inactive). Further, the compound was called inactive in assay [8].
For `CCn1cc(C(=O)NCc2ccccn2)c(=O)c2cc(F)c(N3CCN(C)CC3)cc21`, in assay [1], the cell count was 461. In addition, the inhibition in assay [1] is -3.5% (inactive); in assay [2] it was -38.2% (inactive); in assay [4] it was -0.624% (inactive); in assay [9], 6.37% (inactive). Besides, in assay [2], the nuclei count came out at 185%. The z-score in assay [3] (setting [10]) was -1.96; in assay [3] (setting [11]), 2.4; in assay [3] (setting [12]) it was 0.403. Further, the fluorescence slope in [5] was -0.292 (inactive). The NADPH fluorescence slope in assay [6] was -3e-05 (inactive). Moreover, the slope in assay [7] was 0.00581 (inactive). Further, in assay [8], the call was inactive.
Regarding `Cc1nnc2n(-c3ccccc3)c(=O)c3c4c(sc3n12)CC(C)CC4` (stereo unspecified), in assay [1], the cell count amounted to 573. Further, the inhibition in assay [1] was -1.3% (inactive); in assay [2], 37.3% (inactive); in assay [4], 16.1% (inactive); in assay [9], -24.5% (inactive). Moreover, the nuclei count in assay [2] stood at 92.6%. Further, the values for the z-score in assay [3] (setting [10]), in assay [3] (setting [11]) and in assay [3] (setting [12]) were -0.0616, 0.767 and -0.493, respectively. Moreover, the fluorescence slope in assay [5] is -0.396 (inactive). In addition, the NADPH fluorescence slope in [6] was 1.3e-06 (inactive). Also, the slope in assay [7] is 0.00538 (inactive). Further, the compound was classed as inactive in assay [8].
Turning to `CCCCOc1ccc(C(=O)OC2CC(C)N(C)CC2C)cc1` (stereo unspecified), the cell count in assay [1] was 358. Moreover, the inhibition in assay [1] was -21.6% (inactive); in assay [2], -186% (inactive); in assay [4] it was -14% (inactive); in assay [9] it was 144% (active). This compound also had a nuclei count in assay [2] of 155%. Besides, the results for the z-score in assay [3] (setting [10]), in [3] (setting [11]) and in [3] (setting [12]) were -0.354, -1.1 and -0.696, respectively. Besides, the fluorescence slope in assay [5] is -0.46 (inactive). Also, the NADPH fluorescence slope in [6] is -0.000115 (inactive). Moreover, in assay [7], the slope was 0.00554 (inactive). Also, in [8], the compound was classed as inactive.
For the compound `CCN1CC=C2C(C#N)=C(N)C(C#N)(C#N)[C@H](c3cccc(OC)c3OC)[C@H]2C1`, in [1], the cell count is 560. The inhibition is -11.4% (inactive) in [1], 26.9% (inactive) in assay [2], -3.95% (inactive) in assay [4] and -15.5% (inactive) in [9]. This compound also returned a nuclei count in assay [2] of 113%. Further, the z-score in assay [3] (setting [10]) was 1.15; in [3] (setting [11]) it was 1.25; in assay [3] (setting [12]) it was -1.6. For the same compound, the fluorescence slope in assay [5] was -0.449 (inactive). In addition, the NADPH fluorescence slope in assay [6] is -6e-06 (inactive). The slope in assay [7] is -4.3e-17 (inactive). Besides, the compound was called inactive in assay [8].
`CSc1nc(N)c(C#N)c(-c2ccccc2Cl)c1C#N`: the cell count in assay [1] was 361. Moreover, the inhibition in assay [1] is -5.2% (inactive); in assay [2], 16.8% (inactive); in assay [4], -2.07% (inactive); in assay [9], -18.7% (inactive). The compound also displayed a nuclei count in [2] of 95%. The z-score was -2.2 in assay [3] (setting [10]), 1.67 in assay [3] (setting [11]) and -0.0312 in assay [3] (setting [12]). Besides, the fluorescence slope in assay [5] is -0.456 (inactive). Besides, the NADPH fluorescence slope in [6] was -0.000311 (inactive). The slope in [7] was 0.00479 (inactive). For the same compound, the result in [8] was inactive.
In the case of `CN(C)CCCN1C(=O)C(O)=C(C(=O)c2cc3ccccc3o2)C1c1ccccc1` (stereo unspecified), the cell count in assay [1] turned out to be 454. Further, the inhibition in assay [1] is 2.5% (inactive); in assay [2], -61.8% (inactive); in [4] it was 6.04% (inactive); in assay [9], -3.04% (inactive). In [2], the nuclei count was 132%. In addition, the z-score in [3] (setting [10]) was -0.256; in assay [3] (setting [11]), 0.437; in assay [3] (setting [12]), -0.536. Moreover, the fluorescence slope in assay [5] was -0.418 (inactive). Further, the NADPH fluorescence slope in assay [6] is -5.3e-05 (inactive). Moreover, the slope in assay [7] was 0.00564 (inactive). In addition, the call in assay [8] was inactive.
`CCCNC(=O)N(C)c1nncnc1C(=O)NC`: the cell count in assay [1] stood at 503. Also, the inhibition in assay [1] was -20.4% (inactive); in [2], -13.3% (inactive); in [4] it was 4.72% (inactive); in assay [9], -3.95% (inactive). This compound yielded a nuclei count in assay [2] of 99.4%. Besides, the z-score in assay [3] (setting [10]) is 1.47; in [3] (setting [11]), 0.478; in [3] (setting [12]), -1.19. In addition, the fluorescence slope in assay [5] was -0.517 (inactive). The NADPH fluorescence slope in [6] was 1.1e-05 (inactive). The slope in [7] is 0.00825 (inactive). Besides, the result in [8] was inactive.
Consider `O=C(CCC1CCCC1)N1CCC(N2CCN(c3ccccc3)CC2)CC1`, for which, in assay [1], the cell count came out at 411. Besides, the inhibition is -9.4% (inactive) in assay [1], -188% (inactive) in assay [2], 9.39% (inactive) in assay [4] and 62.1% (active) in assay [9]. In assay [2], this compound gave a nuclei count of 140%. Moreover, the z-score in assay [3] (setting [10]) is 0.947; in assay [3] (setting [11]) it was 0.889; in assay [3] (setting [12]), -0.837. In [5], the fluorescence slope was -0.446 (inactive). Moreover, in assay [6], the NADPH fluorescence slope was 4.6e-06 (inactive). For the same compound, the slope in [7] was 0.00549 (inactive). The call in [8] was inactive.
Consider `O=C(Cc1cscn1)c1ccc(O)cc1O`, for which the cell count in assay [1] amounted to 564. Further, the inhibition in assay [1] was -6% (inactive); in assay [2] it was -143% (inactive); in [4], 11.9% (inactive); in assay [9] it was 8.71% (inactive). For the same compound, in [2], the nuclei count is 147%. Moreover, the z-score in assay [3] (setting [10]) is 1.34; in assay [3] (setting [11]), -0.975; in assay [3] (setting [12]), -0.882. Moreover, in assay [5], the fluorescence slope is -0.544 (inactive). Besides, the NADPH fluorescence slope in assay [6] is -5.6e-05 (inactive). Also, the slope in assay [7] is 0.00473 (inactive). Moreover, the call in [8] was inactive.
For `CC(C)Cc1[nH]c(=O)c(C#N)c2c1CCCC2`, the cell count in assay [1] came out at 623. Besides, the inhibition in [1] was 1.3% (inactive); in assay [2], 2.8% (inactive); in [4] it was 5.65% (inactive); in assay [9], 16.6% (inactive). The compound further had a nuclei count in assay [2] of 155%. In addition, the z-score is -1.11 in assay [3] (setting [10]), 0.566 in assay [3] (setting [11]) and 0.412 in [3] (setting [12]). The fluorescence slope in [5] is -0.318 (inactive). In [6], the NADPH fluorescence slope is -9.4e-06 (inactive). The slope in assay [7] was 0.00948 (inactive). The compound was classed as inactive in assay [8].
On to `COc1ccccc1Nc1ncc(-c2cccs2)s1`, for which the cell count in assay [1] stood at 545. Also, the inhibition is -13.8% (inactive) in assay [1], -286% (inactive) in assay [2], 1.48% (inactive) in [4] and 11.6% (inactive) in assay [9]. Besides, the nuclei count in assay [2] turned out to be 200%. Besides, the z-score in assay [3] (setting [10]) was -0.0769; in assay [3] (setting [11]) it was -1.21; in assay [3] (setting [12]), 0.25. Further, the fluorescence slope in assay [5] is -0.5 (inactive). Moreover, the NADPH fluorescence slope in assay [6] is -5.4e-05 (inactive). Also, in [7], the slope was 0.00327 (inactive). The result in assay [8] was inactive.
